This is an account of results in PMC9162962 (European Journal of Medicinal Chemistry, 2022).

The structures appear in SMILES notation.

The subject of data set [1] is Vero cells. The note with it: MTT.
In data set [2] the test system is MDCK cells. Conditions: MTT.
Data set [3] has as its target T1, SARS-CoV-2 M^pro (Severe acute respiratory syndrome coronavirus 2, UniProt P0DTD1). Type of data set: biochemical.
Data set [4] has as its system SARS-CoV-2. The note with it: lungs and nose of SARS-CoV-2 infected mice; cited from earlier work.
The target of data set [5] is T1, SARS-CoV-2 M^pro. The data set is described as follows: Enzymatic reversibility assay. Type of data set: biochemical. The note with it: 10 μM Mpro, 100 μM compound, 180 min. The essentials: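 Recombinant Mpro (10 μM), E. coli-expressed, held with 100 μM test compound for 180 min, then split into four portions given different numbers of ultrafiltration rounds. Retained protease diluted to 0.5 μM final; activity measured; triplicates averaged.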

Data set [6] addresses T1, SARS-CoV-2 M^pro. Put plainly: Mass spectrometry. Type of data set: binding. The note with it: 2 μM protease, 15 μM compound, on ice 3 h. The essentials: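 Mpro–test compound mixture kept on ice for 3 h, then run on a quadrupole-TOF LC-MS/MS system. Raw mass signal deconvoluted to total intact protein mass to detect adduct formation. Protein was recombinant, E. coli-expressed.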

Turning to `NC(=S)N/N=C/c1ccc(Cc2ccccc2)o1` [F8–B22, (E)-2-((5-benzylfuran-2-yl)methylene)hydrazine-1-carbothioamide], in data set [1], the “Cytotoxicity in Vero cells” value was “low cytotoxicity”. Also, the “Cytotoxicity in MDCK cells” value in data set [2] was “low cytotoxicity”. The “Potency relative to initial compound F8” value in data set [3] (ratio of IC50 values) is reported as 13 fold.

Take `Cc1ccc(NC(=O)c2ccc(CN3CCN(C)CC3)cc2)cc1Nc1nc(-c2cccnc2)cs1` [Masitinib]: the “Effect on coronavirus replication in infected mice” value in data set [4] is “block the replication of coronavirus in the lungs and nose”.

Regarding `NC(=S)N/N=C/c1ccc(-c2ccc(C(=O)O)c(O)c2)o1` [F8–B6, (E)-4-(5-((2-carbamothioylhydrazono)methyl)furan-2-yl)-2-hydroxybenzoic acid], in data set [3], the “Mechanism of inhibition (overall, kinetic and mass spectrometry studies)” value is recorded as “reversible covalent inhibitor”. Also, in data set [3] (enzymatic kinetic assay, 3 h preincubation, varied substrate), the “Type of inhibition from Lineweaver-Burk plot” value is on record as “non-competitive inhibitor”. Besides, in data set [3] (incubation 5, 30, 180 min (Fig. S3A-C)), the “Effect of prolonged incubation on inhibition” value is listed as “time-dependent increase of inhibition activity”. In data set [5], the “Reversibility of inhibition after ultrafiltration” value is reported as “reversible inhibitor”. Also, the “Covalent binding by LC-MS/MS” value in data set [6] was “covalently bonded”.
